In the library only some 1.6% were active in any assay of this set; here they are far more common.
TLR4-MyD88 BLA: inhibitors of human TLR4-MyD88 binding; O00206+Q99836; HeLa CL3-4 TLR4/MyD88 BLA complementation, FRET ratio; inhibition, % at 8.4 µM; hit rate 0.18% among 200,000; AID 861; in the data active = inhibition above about 25%
NOD2 RIPK2 PPI: NOD2-RIPK2 protein interaction inhibition; inhibition, % at 4.98 µM; CHO BLA complementation NOD2-RIPK2, CCF4 ratio; hit rate 0.38% among 360,000; AID 624267; in the data active = inhibition above about 21%
Lipid droplet: hepatic lipid droplet formation modulation. AML12 mouse hepatocytes, oleate lipid droplets, BODIPY imaging. inhibition, % at 6.5 µM. hit rate 0.4% among 240,000. AID 1656;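 active = lipid droplet intensity inhibited by at least 50%, with more than 500 cells counted; inconclusive = wells with under 300 cells, treated as cytotoxic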
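Assay system: AML12 hepatocytes (mouse) / Also added: 100 µM oleic acid challenge / Times: overnight treatment with compound plus oleate / Detection: high-content imaging of BODIPY-stained droplets and DAPI nuclei / Evaluation: % inhibition of lipid droplet signal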
TLR9-MyD88 inh: inhibitors of human TLR9-MyD88 binding. Q9NR96+Q99836. hit rate 0.21% among 340,000. inhibition, % at 4.98 µM. AID 504734. CHO BLA complementation TLR9-MyD88, CCF4 FRET ratio;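 active = inhibition above the mean over all tested compounds plus 3 SD, cut at about 21% in these data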
SR-BI uptake up: activators of SR-BI mediated HDL lipid uptake; CHO ldlA[mSR-BI] cells, DiI-HDL uptake fluorescence, 3 h; 100 = double the neutral-control signal; activation, % at 12.5 µM; hit rate 0.096% among 320,000;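 active = mean replicate activation of at least 60% and every replicate at or above 60%; inconclusive = mean or all-replicate condition met, but not both; inactive = mean below 60% and not all replicates reaching 60%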
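system = CHO ldlA[mSR-BI] cells, LDL receptor-null, SR-BI overexpressing | medium = Ham's F12 with 0.5% BSA, HEPES 25 mM, pH 7.4 | probe or stimulus = DiI-HDL 10 µg/mL | compound dosing = single-point compound dose | incubation = compound exposure 3 h, 37 °C | technique = DiI fluorescence, bottom read | read-out = cell-associated DiI fluorescence as measure of HDL uptake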
SR-BI HDL uptake: mouse SR-BI HDL lipid transfer inhibition; ldlA[mSR-BI] CHO cells, DiI-HDL uptake fluorescence, 3 h; Q61009; inhibition, % at 12.5 µM; hit rate 0.96% among 320,000; AID 488896;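 active = mean replicate inhibition of at least 70% and a set share of replicates each scoring 70 or more; inconclusive = meets just one of the two criteria; inactive = fails both criteria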
Hep lipid conf: confirmation of inhibitors of hepatic lipid droplet formation. shares compounds with Lipid droplet. AML12 mouse hepatocytes, BODIPY lipid droplet imaging; droplets induced with 100 µM oleic acid. inhibition, % at 5.2 µM. hit rate 65% among 870. AID 463183;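 active = inhibition of lipid droplet metric at least 50%, with more than 300 cells in each of four replicates; inconclusive = wells under 300 cells, flagged as toxic or low count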
AML12 cytotox: counter-screen for cytotoxicity in AML12 mouse hepatocytes; shares compounds with Lipid droplet; DAPI nuclear morphology cytotoxicity imaging; hits give high values; cells fed 100 µM oleate overnight; z-score at 5 µM; hit rate 3% among 870; in the data active = z-score above about 6.3;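 also: compound exposure lasted overnight at 37 °C before fixation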
AML12 tox ATP: AML12 hepatocyte cytotoxicity, confirmed; shares compounds with Lipid droplet; cytotoxicity, % at 50 µM; 530 tested, under 10 active; AML12 mouse hepatocyte viability, ATP luminescence; cells loaded with 100 µM oleic acid; AID 463219;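 active = cytotoxicity above 50% in each of four replicates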;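 also: compound exposure lasted overnight at 37 °C before the ATP read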
A number is an active result; 0 = inactive; ? = inconclusive; - = no result shown.

SMILES	TLR4-MyD88 BLA	NOD2 RIPK2 PPI	Lipid droplet	TLR9-MyD88 inh	SR-BI uptake up	SR-BI HDL uptake	Hep lipid conf	AML12 cytotox	others
COc1ccc(N(CC(=O)NCCc2cccc(C)c2)S(=O)(=O)c2c(C)noc2C)cc1	-	0	0	0	0	0	-	-
COC(=O)COc1cccc(NC(=O)c2ccc(C)cc2)c1	0	0	-	0	0	0	-	-
CCCOc1ccccc1C(=O)N(Cc1ccc(C)o1)C1CCS(=O)(=O)C1 (stereo unspecified)	-	0	64.6	0	0	0	77.6	0	AML12 tox ATP=0
FC(F)(F)c1ccc(Cl)c(NC(=S)N/N=C/c2ccccc2C(F)(F)F)c1	0	0	52	0	0	0	104	0	AML12 tox ATP=0
CC(C)(C)c1ccc(C(=O)NNC(=O)c2ccc(Cl)cc2)cc1	0	0	0	0	0	0	-	-
CCOc1ccc(NC(=O)CCSc2nc3c(c(CC)c2C#N)C(=O)CC(C)(C)C3)cc1	0	0	55.1	0	0	0	86.2	0	AML12 tox ATP=0
Cc1cc(C)cc(NC(=O)N2CCC(C(=O)c3ccc(F)cc3)CC2)c1	0	0	66.9	0	0	0	96.0	0	AML12 tox ATP=0
Cc1cccc(NC(=O)c2cccc(OC(=S)N3CCOCC3)c2)c1	-	0	83.9	0	0	0	104.2	0	AML12 tox ATP=0
CC1CCN(C(=O)COC(=O)c2cc([N+](=O)[O-])ccc2N2CCOCC2)CC1	-	0	-	0	0	0	-	-
Cc1cccc(NC(=O)N2CCC(C(=O)c3ccc(F)cc3)CC2)c1	-	0	83.6	0	0	0	97.6	0	AML12 tox ATP=0
COc1ccc(/C=N/Nc2ccccc2)cc1Cn1nc(C)c([N+](=O)[O-])c1C	0	0	0	0	0	0	-	-
Cc1nc(-c2ccccn2)nc(SCC(=O)c2ccccc2)c1Cl	-	0	0	-	0	0	-	-
O=C(NC(=S)Nc1ccccn1)c1ccc(-c2ccccc2)cc1	-	0	94.0	0	0	0	0	0
Cc1ccc(CNC(=O)c2ccc3nc4[nH]c5ccccc5c4nc3c2)cc1	0	-	55.0	-	-	-	90.6	0
CNc1oc(-c2ccc(C)cc2)nc1P(=O)(c1ccccc1)c1ccccc1	0	0	-	0	0	0	-	-
COc1ccccc1Nc1nnc(SCC(=O)Nc2nc(-c3ccc(F)cc3)cs2)s1	0	0	67.5	0	0	0	0	0
O=C(/C(=C\c1ccccc1)c1nc2ccccc2[nH]1)c1ccc(Cl)cc1	0	0	0	0	0	0	-	-
O=C1/C(=C\c2ccccc2)CCC/C1=C/c1ccccc1	-	0	-	0	0	0	-	-
Cc1oc2ccc(OCc3ccc(F)cc3Cl)cc2c1C(=O)O	-	0	56.9	0	0	0	0	0
CN1CC(=O)Nc2ccc([N+](=O)[O-])cc2C1=O	-	0	91.4	0	0	0	0	0
CSc1ccc(NC(=O)N2CCC(C(=O)c3ccc(F)cc3)CC2)cc1	-	0	70.7	0	0	0	96.3	0	AML12 tox ATP=0
CN(C)S(=O)(=O)c1cccc(NC(=O)c2ccc3c(c2)OCCO3)c1	-	0	-	0	0	0	-	-
CCOC(=O)CN(C(=O)c1snc(C(N)=O)c1N)C(C(=O)NC1CCCCC1)c1ccc(F)cc1 (stereo unspecified)	-	0	0	0	0	0	-	-
Cc1ccc(S(=O)(=O)N2CCC(C(=O)N3CCCC3C(=O)N[C@@H](CC(C)C)C(=O)NCC(N)=O)CC2)cc1 (stereo partly specified)	-	0	-	0	0	0	-	-
CCc1ccc(/C=C/C(=O)c2c(C)cc(C)[nH]c2=O)cc1	0	0	0	0	0	0	-	-
SMILES	TLR4-MyD88 BLA	NOD2 RIPK2 PPI	Lipid droplet	TLR9-MyD88 inh	SR-BI uptake up	SR-BI HDL uptake	Hep lipid conf	AML12 cytotox	others
CCCOc1ccc(-c2c(C(=O)N/N=C/c3ccc(C)cc3)nnn2-c2nonc2N)cc1	-	0	0	-	-	-	-	-
CCCc1c(C(=O)N/N=C(\C)c2ccccc2O)nnn1-c1nonc1N	-	0	-	0	-	-	-	-
COC(=O)COc1cccc(NC(=O)c2ccc(Cl)cc2)c1	0	0	50.8	0	0	0	0	0
COc1ccc(-c2csc(NC(=O)c3ccc(OCC(=O)N4CCOCC4)c(OC)c3)n2)cc1OC	0	0	70.8	0	0	0	95.7	0	AML12 tox ATP=0
NS(=O)(=O)c1ccc2nc(-c3ccccc3)c(-c3ccccc3)nc2c1	-	0	0	0	0	0	-	-
CCc1cc(C(=O)N2CCc3c([nH]c4ccccc34)C2c2ccc(OC)cc2F)no1 (stereo unspecified)	0	0	68.6	0	0	0	81.4	0	AML12 tox ATP=0
CCC(C)(C)NC(=O)C(c1ccc(C)cc1)N(CC1CCCO1)C(=O)CCC(=O)Nc1ccccn1 (stereo unspecified)	-	0	60.9	0	-	-	0	0
CC12CCC(=O)N1C(C(=O)NCCc1ccc(S(N)(=O)=O)cc1)CS2 (stereo unspecified)	-	0	0	0	0	0	-	-
Nc1nncn1C(=O)CCCOc1ccc(Cl)cc1Cl	0	0	-	0	0	0	-	-
CC(C)C[C@H]1C(=O)N2CCC[C@H]2[C@]2(O)O[C@](NC(=O)[C@@H]3C=C4c5cccc6[nH]c(Br)c(c56)CC4N(C)C3)(C(C)C)C(=O)N12 (stereo partly specified)	0	0	53.5	0	0	0	0	0	AML12 tox ATP=0
CCCCC(=O)Nc1nc(C)c(-c2csc(Nc3ccccc3OC)n2)s1	0	0	-	0	0	0	-	-
COc1cccc(NC(=O)CN(C)C(=O)/C=C/c2cn(-c3ccccc3)nc2-c2ccc(C)cc2)c1	-	0	-	0	0	0	-	-
Clc1ccc(Nc2nc(NCCN3CCOCC3)nc(N3CCOCC3)n2)cc1	0	0	65.8	0	0	0	75.2	18.6
O=C(c1ccccc1OCc1ccccc1Br)N1CCN(c2ncccn2)CC1	0	0	-	0	0	0	-	-
Cc1ccc(-n2c(SCC(=O)N3CCCCC3)nc(O)c(Cc3ccccc3)c2=O)cc1	-	0	0	0	0	0	-	-
CCCCOc1ccccc1C(=O)N(Cc1ccc(C)o1)C1CCS(=O)(=O)C1 (stereo unspecified)	-	0	64.4	0	0	0	96.9	0	AML12 tox ATP=0
CC(=O)c1cccc(Nc2nc(-c3sc(N)nc3C)cs2)c1	-	0	0	0	0	0	-	-
CCOc1ccccc1Nc1nnc(SCC(=O)Nc2nc(-c3ccc(OC)cc3)cs2)s1	0	0	91.1	0	0	76.1	104.0	0	AML12 tox ATP=0
COc1c(C)cc(S(=O)(=O)NCc2ccccn2)c(C)c1C	-	0	0	0	0	0	-	-
COc1ccc(NC(=O)N(C)C[C@@H]2OCc3cnnn3CCCC(=O)N([C@H](C)CO)C[C@@H]2C)cc1	-	0	-	0	-	-	-	-

Screening data from PubChem.
